m5-HT2A agonist – mouse HTR2A agonism via beta-arrestin recruitment; activation, % at 7.6 µM; P35363; AID 624169; CHO-K1 mHTR2A beta-arrestin complementation, luminescence; percent of 30 µM serotonin response; hit rate 0.66% among 360,000;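 active = activation above a run cutoff, the mean activation of all tested compounds plus 3 SD, cut at about 14% in these data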;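 also: 0% = plate median of compound wells and 100% = 30 µM serotonin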
MC4R ag barr – agonists of human melanocortin 4 receptor (MC4R) beta-arrestin. activation, % at 8.9 µM. hit rate 0.98% among 360,000. U2OS MC4R beta-arrestin complementation, luminescence; percent of melanotan II response, DMSO zero;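 active = activation above a per-plate cutoff, the mean activation of sample wells on that plate plus 3 SD, cut at about 8% in these data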
Target sequence (P32245 whole entry, looked up): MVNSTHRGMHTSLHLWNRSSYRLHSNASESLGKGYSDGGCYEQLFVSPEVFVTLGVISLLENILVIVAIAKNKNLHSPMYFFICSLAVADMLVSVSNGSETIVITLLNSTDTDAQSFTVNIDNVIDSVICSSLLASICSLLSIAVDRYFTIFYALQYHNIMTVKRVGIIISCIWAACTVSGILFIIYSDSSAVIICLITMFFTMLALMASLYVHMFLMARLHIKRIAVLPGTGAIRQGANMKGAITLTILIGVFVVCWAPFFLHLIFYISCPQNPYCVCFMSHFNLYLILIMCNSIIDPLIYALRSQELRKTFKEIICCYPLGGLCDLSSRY
EBI2 antag – blocks human EBI2 receptor beta-arrestin signaling | inhibition, % at 5 µM | EBI2 beta-arrestin recruitment, luminescence, 7a,25-OHC stimulated | AID 651636 | hit rate 0.81% among 360,000 | P32249; in the data active = inhibition above about 38%;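 also: enzyme fragment complementation signal reports receptor beta-arrestin coupling in cells; 0% = agonist plus DMSO wells and 100% = wells without agonist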
MC4R antagonist – blocks human MC4R cAMP signaling. MC4R-expressing cells, MTII-stimulated cAMP, LANCE TR-FRET. hit rate 0.48% among 360,000. AID 540295. inhibition, % at 6.5 µM;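 active = inhibition above its plate's cutoff, the mean of tested wells on that plate plus 3 SD, cut at about 29% in these data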;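 also: 0% = Melanotan II alone and 100% = Melanotan II plus saturating MCL0020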
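material = U2OS cells stably expressing human melanocortin 4 receptor (MC4R) | also added = Melanotan II challenge | dosing = single nominal compound dose of 6.5 µM | detection = TR-FRET with Eu-cAMP and labeled anti-cAMP, 671 nm | replication = singlicate | timing = compound 30 min, challenge 1 h, detection 1 h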
EBI2 antag conf – confirmation of human EBI2 receptor antagonists | shares compounds with EBI2 antag | EBI2 beta-arrestin luminescence, 7a,25-OHC antagonism | inhibition, % at 5 µM | hit rate 29% among 2,400;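 active = inhibition of at least 50%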
EBI2 agonist – activates EBI2, counter-screen for EBI2 antagonists; shares compounds with EBI2 antag; EBI2-expressing cells, agonist mode, luminescence, 60 min; 0% vehicle, 100% 7α,25-dihydroxycholesterol control; activation, % at 5 µM; 2,400 tested, under 10 active; AID 652000;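 active = activation of at least 50%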
bGal cs – beta-galactosidase inhibition counter-screen; inhibition, % at 5 µM; shares compounds with EBI2 antag; hit rate 1% among 2,400; purified beta-galactosidase, luminescent Galacton Star, 15 min;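 active = replicate-average signal at least 3 plate SD below neutral wells, shown as high inhibition, flagging enzyme-inhibiting false positives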;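 also: 0% = DMSO wells with enzyme and 100% = wells lacking enzyme; higher means stronger loss of beta-gal luminescence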
* marks the source's active call; other numbers are inactive results; . = no result shown. The list is not random: actives were taken first. Their share in the collection is about 2.8%.

SMILES	m5-HT2A agonist	MC4R ag barr	EBI2 antag	MC4R antagonist	EBI2 antag conf	EBI2 agonist	bGal cs
COc1ccc(NC(=O)Cn2cc(S(=O)(=O)Cc3ccccc3)c3ccccc32)c(OC)c1	7	0	-1	-4	.	.	.
CCc1ccc(NC(=O)N2CCC(c3ccccc3)C2)cc1 (configuration not stated)	0	-1	83*	0	63*	0	6
O=C1C=C(c2cc(F)ccc2F)C[C@@H](c2ccc(F)cc2)C1	-1	2	4	15	.	.	.
Cc1cccc(/C=C/C(=O)c2ccc([N+](=O)[O-])o2)c1	-3	0	-10	6	.	.	.
Cc1ccc2cc3cc(C(=O)N4CCN(C(=O)c5ccco5)CC4)sc3nc2c1	-6	-1	63*	8	30	-1	-7
COc1cc2nc(CN3CCN(S(=O)(=O)c4ccccc4[N+](=O)[O-])CC3)[nH]c(=O)c2cc1OC	0	0	45*	5	31	1	4
NC(=O)C1CCN(C(=O)c2cc3ccccn3n2)CC1	-1	0	-1	2	.	.	.
CCNC(=O)C1(C)CCCN(C(=O)c2cccc(C)c2C)C1 (configuration not stated)	4	1	4	-4	.	.	.
Cc1ccc(S(=O)(=O)N2CCN(CC(=O)N/N=C/C=C/c3ccccc3)CC2)cc1	0	-1	43*	-3	31	0	9
O=C(NCCc1ccc(Cl)cc1)c1ccc(CS(=O)Cc2ccc(Cl)cc2)o1 (configuration not stated)	7	-1	68*	15	54*	-2	-8
CC(=O)N1CCN(c2ccc(S(C)(=O)=O)cc2[N+](=O)[O-])CC1	-1	-3	-4	-7	.	.	.
COc1ccccc1C(=O)N1CCC(C(=O)c2ccc(F)cc2)CC1	-2	-2	0	-6	.	.	.
Cc1c(-c2ccccc2Br)nc2ccccc2c1C(=O)O	0	0	-10	7	.	.	.
CN(C)S(=O)(=O)c1ccc(C(=O)NCCN2C(=O)S/C(=C\c3cccnc3)C2=O)cc1	3	0	2	10	.	.	.
CSc1cc(-c2ccc(Cl)cc2)c(C(=O)NC(C)C)s1	5	3	47*	23	34	1	-1
CC(C)N(c1ccccc1)c1ccc(NC(=O)[C@@H]2O[C@H](CO)[C@@H](O)[C@H]2O)cc1	3	-1	1	-1	.	.	.
CCOC(=O)Nc1ccc2c(CN3CCN(S(=O)(=O)c4ccc(C(C)C)cc4)CC3)cc(=O)oc2c1	6	-1	55*	5	10	-1	-12
c1ccc(Oc2ncnc3oc(-c4ccccc4)cc23)cc1	3	1	50*	-3	47	0	3
COc1ccc(/C=C/C(=O)N2CCN(S(=O)(=O)c3ccccc3Br)CC2)cc1OC	-5	1	74*	14	49	-2	-12
CC(=O)c1ccc(S(=O)(=O)N2CCN(C(=O)c3ccc(-n4nc(C)c(Cl)c4C)cc3)CC2)cc1	2	-2	36	0	.	.	.
O=C(c1ccc(-c2ccccc2)cc1)N1CCN(C(=O)c2ccco2)CC1	-1	-2	72*	-2	35	2	7
O=C(CSc1ccc2ccccc2n1)N1CCC(c2noc3ccc(F)cc23)CC1	-9	-1	38*	2	2	2	3
COc1ccc(-c2cc(=O)oc3cc4occ(C)c4cc23)cc1	7	4	49*	10	33	0	6
Cc1ccc(S(=O)(=O)N2CCCN(C(=O)c3ccc(-n4nccc4C)cc3)CC2)cc1	-8	-3	47*	-2	18	4	0
FC(F)C(F)(F)Oc1cccc(Nc2nccn3c(-c4cccc5cccnc45)cnc23)c1	-4	-2	47*	9	35	2	4
CCC1CCCCN1C(=S)Nc1ccc(OC(F)F)cc1 (configuration not stated)	2	1	55*	13	0	0	2

Screens as filed in PubChem BioAssay.
